Common to all, as to format: functional
Test [1] concerns Simian virus 40. As to the kind of experiment: Inhibition of SV40 DNA replication assessed as [alpha32P]dATP formation at 500 uM after 90 mins by agarose gel electrophoresis. Conditions: Betapolyomavirus macacae, 1.5 h. In a few lines:
(§1)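 Cell-free SV40 DNA replication in Tris creatine phosphate buffer (pH 7.7) with creatine kinase, 7 mM MgCl2, 0.5 mM DTT, 4 mM ATP, 200 µM UTP/GTP/CTP, 100 µM dATP/dGTP/dCTP, SV40 T-Ag, origin-containing pUC DNA and replication proteins. The [α-32P]dATP variant ran 90 min at 37 °C, was stopped with EDTA/SDS/tRNA, and DNA was resolved on 1.0% agarose (12-14 h, 2 V/cm) and autoradiographed.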

A further test concerns A549. As to the kind of experiment: Cytotoxicity against human A549 cells. The following applies: read-out: ED50 (the source's name).
Another test relates to HCT-15. Description: Cytotoxicity against human HCT15 cells. The following applies: read-out: ED50 (the source's name).
The test system of another test is SK-MEL-2. As to the kind of experiment: Cytotoxicity against human SK-MEL-2 cells. The following applies: read-out: ED50 (the source's name).
Test [2] deals with Simian virus 40. Description: Inhibition of SV40 DNA replication assessed as [alpha32P]dATP formation at 250 uM after 90 mins by agarose gel electrophoresis. The following applies: Betapolyomavirus macacae, 1.5 h. In outline:
as §1

In test [3] the test system is Simian virus 40. Description: Inhibition of SV40 DNA replication assessed as [alpha32P]dATP formation at 125 uM after 90 mins by agarose gel electrophoresis. Conditions: Betapolyomavirus macacae, 1.5 h. In outline:
as §1

In another test the test system is XF498. As to the kind of experiment: Cytotoxicity against human XF498 cells. Conditions: read-out: ED50 (the source's name).
Another test relates to SK-OV-3. Description: Cytotoxicity against human SKOV3 cells. Conditions: read-out: ED50 (the source's name).

Molecules are shown by their SMILES. Converted amounts (≈) assume the structure as drawn.

With `C#CCCCCCCCCCCCCCCCC/C=C\CCCC/C=C\CCCCC#C[C@@H](O)C#CCCCCCC/C=C/[C@H](O)C#C`, the inhibition at 500 µM in the test on Simian virus 40 [1] was found to be 100%. For the same molecule, the EC50 in the test with A549 is greater than 10 µg/mL; with HCT-15, 2.5 µg/mL (≈ 3.8 µM); in the test with SK-MEL-2, 1.5 µg/mL (≈ 2.28 µM); with XF498, 5.8 µg/mL (≈ 8.83 µM); with SK-OV-3, 1.5 µg/mL (≈ 2.28 µM). The inhibition at 250 µM with Simian virus 40 [2] is 70%. Further, the inhibition at 125 µM in the test with Simian virus 40 [3] stood at 40%.

On to `C#C/C=C\CCCCCCCCCCCCCC/C=C\CCCC/C=C\CCCC/C=C\[C@@H](O)C#CCCCCCC/C=C/[C@H](O)C#C` [PETROTRIYNDIOL A], for which, in the test on Simian virus 40 [1], the inhibition at 500 µM was 100%. Moreover, the EC50 stood at 1.8 µg/mL (≈ 2.74 µM) with A549; 0.8 µg/mL (≈ 1.22 µM) with HCT-15; 0.6 µg/mL (≈ 0.913 µM) in the test on SK-MEL-2; 1.3 µg/mL (≈ 1.98 µM) in the test on XF498; 0.8 µg/mL (≈ 1.22 µM) in the test on SK-OV-3. Moreover, the inhibition at 250 µM in the test on Simian virus 40 [2] came to 90%. In addition, in the test with Simian virus 40 [3], the inhibition at 125 µM was 62%.

For the molecule `C#C/C=C\CCCCCCCCCCCCCC/C=C\CCCC/C=C\CCCCc1cc(=O)cc(CCCCCC/C=C/C(O)C#C)o1` (configuration not stated) [PETROCORTYNE C], in the test with Simian virus 40 [1], the inhibition at 500 µM worked out at 100%. Also, the EC50 with A549 was greater than 10 µg/mL; in the test on HCT-15, 7.5 µg/mL (≈ 11.2 µM); in the test on SK-MEL-2, 2.4 µg/mL (≈ 3.58 µM); in the test on XF498, greater than 10 µg/mL; with SK-OV-3, 0.7 µg/mL (≈ 1.04 µM). Further, the inhibition at 250 µM in the test on Simian virus 40 [2] worked out at 100%. Besides, the inhibition at 125 µM with Simian virus 40 [3] was 89%.

Regarding `C#C/C=C\CCCCCCCCCCCCC/C=C/C(=O)CCCC/C=C\CCCCC#C[C@@H](O)C#CCCCCCC/C=C/[C@H](O)C#C` [PETROTETRAYNDIOL C], in the test with Simian virus 40 [1], the inhibition at 500 µM is 81%. Also, the EC50 in the test with A549 is greater than 10 µg/mL; in the test on HCT-15, 5.7 µg/mL (≈ 8.52 µM); in the test on SK-MEL-2 it was 4.1 µg/mL (≈ 6.13 µM); in the test on SK-OV-3, 4.2 µg/mL (≈ 6.28 µM). The inhibition at 250 µM in the test on Simian virus 40 [2] stood at 46%. Besides, the inhibition at 125 µM in the test with Simian virus 40 [3] turned out to be 45%.

In the case of `C#C/C=C\CCCCCCCCCCCCCC/C=C\CCC/C=C/C(O)CCCCC#C[C@H](O)C#CCCCCCC/C=C/[C@H](O)C#C` (some centres not stated), the inhibition at 500 µM in the test with Simian virus 40 [1] turned out to be 100%. Also, the EC50 in the test on A549 amounted to 26.3 µg/mL (≈ 39.2 µM); in the test with HCT-15, 5 µg/mL (≈ 7.45 µM); in the test on SK-MEL-2, 2.3 µg/mL (≈ 3.43 µM); with XF498, 8 µg/mL (≈ 11.9 µM); in the test with SK-OV-3, 1.9 µg/mL (≈ 2.83 µM). For the same molecule, the inhibition at 250 µM in the test with Simian virus 40 [2] worked out at 94%. The inhibition at 125 µM in the test with Simian virus 40 [3] was determined as 79%.

For the molecule `C#C/C=C\CCCCCCCCCCCCCCC(=O)CCCCC/C=C\CCCCC#CC(O)C#CCCCCCC/C=C/C(O)C#C` (configuration not stated) [PETROTETRAYNDIOL D], the inhibition at 500 µM in the test with Simian virus 40 [1] stood at 100%. Also, the EC50 with A549, with HCT-15, in the test with SK-MEL-2, in the test on XF498 and in the test on SK-OV-3 was greater than 10 µg/mL each time. Further, the inhibition at 250 µM with Simian virus 40 [2] was 80%. Also, in the test with Simian virus 40 [3], the inhibition at 125 µM came out at 66%.

Consider `C#C/C=C\CCCCCCCCCCCCCC/C=C\CCCC/C=C\CCCCC#CC(=O)C#CCCCCCC/C=C/[C@H](O)C#C` [PETROTETRAYNOL A], for which, in the test on Simian virus 40 [1], the inhibition at 500 µM was 100%. For the same molecule, the EC50 was greater than 30 µg/mL in the test on A549; greater than 30 µg/mL with HCT-15; 5.2 µg/mL (≈ 7.96 µM) in the test on SK-MEL-2; greater than 30 µg/mL in the test with XF498; 4.6 µg/mL (≈ 7.04 µM) in the test with SK-OV-3. Further, in the test on Simian virus 40 [2], the inhibition at 250 µM was determined as 100%. Besides, the inhibition at 125 µM in the test with Simian virus 40 [3] was determined as 76%.

As to `C#C/C=C\CCCCCCCCCCCCCC/C=C\CCCC/C=C\CCCC(O)C#CC(O)C#CCCCCCC/C=C/[C@H](O)C#C` (some centres not stated) [PETROTETRAYNTRIOL A], the inhibition at 500 µM in the test on Simian virus 40 [1] was 100%. The EC50 with A549 is greater than 30 µg/mL; in the test with HCT-15, 12.9 µg/mL (≈ 19.2 µM); in the test with SK-MEL-2, 3.9 µg/mL (≈ 5.81 µM); in the test on XF498, 18.5 µg/mL (≈ 27.6 µM); in the test with SK-OV-3, 4.2 µg/mL (≈ 6.26 µM). The inhibition at 250 µM in the test with Simian virus 40 [2] was found to be 77%. The inhibition at 125 µM in the test with Simian virus 40 [3] stood at 63%.

In the case of `C#C/C=C\CCCCCCCCCCCCC/C=C\CCCC/C=C\CCCCC#C[C@@H](O)C#CCCCCCC/C=C/[C@H](O)C#C` [NOR-3S,14S-PETROCORTYNE A], in the test on Simian virus 40 [1], the inhibition at 500 µM worked out at 70%. Also, the EC50 was found to be 7.3 µg/mL (≈ 11.4 µM) in the test with A549; 3.5 µg/mL (≈ 5.46 µM) in the test with HCT-15; 3.8 µg/mL (≈ 5.93 µM) in the test on SK-MEL-2; 6.1 µg/mL (≈ 9.52 µM) in the test with XF498; 4.4 µg/mL (≈ 6.86 µM) in the test on SK-OV-3. The inhibition at 250 µM in the test with Simian virus 40 [2] was 47%. In addition, the inhibition at 125 µM with Simian virus 40 [3] is 12%.

Consider `C#C/C=C\CCCCCCCCCCCCCCC/C=C\CCCC/C=C\CCCCC#C[C@@H](O)C#CCCCCCC/C=C/[C@H](O)C#C`, for which the inhibition at 500 µM with Simian virus 40 [1] worked out at 100%. Besides, the EC50 came out at 11.3 µg/mL (≈ 16.9 µM) in the test with A549; 1.7 µg/mL (≈ 2.54 µM) in the test with HCT-15; 0.8 µg/mL (≈ 1.2 µM) with SK-MEL-2; 2.5 µg/mL (≈ 3.74 µM) in the test on XF498; 2.2 µg/mL (≈ 3.29 µM) in the test on SK-OV-3. Moreover, the inhibition at 250 µM in the test on Simian virus 40 [2] worked out at 86%. Further, the inhibition at 125 µM in the test on Simian virus 40 [3] stood at 59%.

Take `C#CCCCCCCCCCCCCCCCC/C=C\CCCC/C=C\CC/C=C/C#C[C@@H](O)C#CCCCCCC/C=C/[C@H](O)C#C` [PETROTETRAYNDIOL E]: the inhibition at 500 µM with Simian virus 40 [1] came to 100%. Besides, the EC50 in the test on A549 turned out to be 24.5 µg/mL (≈ 37.4 µM); in the test on HCT-15, 1.8 µg/mL (≈ 2.75 µM); with SK-MEL-2 it was 1.1 µg/mL (≈ 1.68 µM); in the test with XF498, 3.4 µg/mL (≈ 5.19 µM); in the test with SK-OV-3 it was 1.7 µg/mL (≈ 2.6 µM). In the test with Simian virus 40 [2], the inhibition at 250 µM amounted to 83%. In addition, the inhibition at 125 µM with Simian virus 40 [3] came to 62%.

What is called inhibition is the change of the read-out against control, counted positive when it falls.

These data come from ChEMBL document CHEMBL1150220, “Additional cytotoxic polyacetylenes from the marine sponge Petrosia species” (2001).
